Source: ChEMBL document CHEMBL1127533, “Presynaptic cholinergic modulators as potent cognition enhancers and analgesic drugs. 2. 2-Phenoxy-, 2-(phenylthio)-, and 2-(phenylamino)alkanoic acid esters” (J Med Chem, 1994)
Active and inactive are the calls of the source.

Assays:
Mus musculus [1] = species on record: Mus musculus; assay: Analgesic activity in male albino Swiss-Webster mice in hotplate test; assay type: functional
Method in brief: (§1)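 Mouse hot-plate assay after Woolfe, with the plate held at 52.5 ± 0.1 °C and a 45 s cutoff. Groups held 8–20 mice. Analgesic potency is expressed as the ED50.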

Mus musculus [2] = assay: Analgesic potency was evaluated as effective dose after subcutaneous administration.; assay type: functional; method in brief: as §1
[3] = Mus musculus, sc, read-out: ED50

SMILES	Analgesic activity (Mus musculus [1])	ED50 (Mus musculus [2]; [3]) [mg/kg]	ED50 (Mus musculus [2]) [mg/kg]
CC(Oc1ccccc1Cl)C(=O)OC1CC2CCC(C1)N2C (stereo not drawn)	inactive	–	–
CC(Oc1ccc(F)cc1)C(=O)OC1CC2CCC(C1)N2C.O=C(O)/C=C\C(=O)O (racemic)	91	33	–
CC(Oc1ccc(Cl)cc1)C(=O)OC1CC2CCC(C1)N2C.O=C(O)/C=C\C(=O)O (stereo in doubt; 12)	26	–	21
CC(Oc1ccc2ccccc2c1)C(=O)OC1CC2CCC(C1)N2C.O=C(O)/C=C\C(=O)O (stereo not drawn)	86	34	–
CC[C@H](Sc1ccc(Cl)cc1)C(=O)OC1CC2CCC(C1)N2C (stereo partly drawn)	38	14	–
CC(Oc1cccc2ccccc12)C(=O)OC1CC2CCC(C1)N2C (stereo not drawn)	inactive	–	–
CC(Sc1ccc(Cl)cc1)C(=O)OC1CC2CCC(C1)N2C.O=C(O)/C=C\C(=O)O (racemic)	72	19	–
CC(Oc1cccc(Cl)c1)C(=O)OC1CC2CCC(C1)N2C (stereo not drawn)	62	26	–
CCC(Oc1ccc2cc(Br)ccc2c1)C(=O)OC1CC2CCC(C1)N2C.O=C(O)/C=C\C(=O)O (stereo not drawn)	32	42	–
CC(Oc1ccc(Cl)cc1)C(=O)OC1CCN(C)CC1 (stereo not drawn)	inactive	–	–
C[C@H](Oc1ccc(Cl)cc1)C(=O)OC1CC2CCC(C1)N2C (stereo partly drawn)	37	17	–
C[C@@H](Oc1ccc(Cl)cc1)C(=O)OC1CC2CCC(C1)N2C (stereo partly drawn)	68	16	–
CC(Sc1ccc(Br)cc1)C(=O)OC1CC2CCC(C1)N2C (stereo not drawn)	33	35	–
CC(Oc1ccc(Cl)c2ccccc12)C(=O)OC1CC2CCC(C1)N2C (stereo not drawn)	inactive	–	–
CCC(Oc1cccc2ccccc12)C(=O)OC1CC2CCC(C1)N2C (stereo not drawn)	inactive	–	–
CC[C@H](Oc1ccc(Cl)cc1)C(=O)OC1CC2CCC(C1)N2C (stereo partly drawn)	56	18	–
CCC(Sc1ccc(Cl)cc1)C(=O)OC1CC2CCC(C1)N2C (racemic)	79	20	–
CSc1ccc(OC(C)C(=O)OC2CC3CCC(C2)N3C)cc1.O=C(O)/C=C\C(=O)O (stereo not drawn)	21	43	–
CC(Sc1ccccc1)C(=O)OC1CC2CCC(C1)N2C.O=C(O)/C=C\C(=O)O (stereo not drawn)	62	30	–
CC(Oc1ccc(Br)cc1)C(=O)OC1CC2CCC(C1)N2C (stereo not drawn)	86	31	–
Cc1cc(OC(C)C(=O)OC2CC3CCC(C2)N3C)ccc1Cl (stereo not drawn)	inactive	–	–
CC(Oc1ccc(Cl)cc1)C(=O)OC1CC2CCC(C1)N2Cc1ccccc1 (stereo not drawn)	inactive	–	–
CC[C@@H](Oc1ccc(Cl)cc1)C(=O)OC1CC2CCC(C1)N2C (stereo partly drawn)	89	14	–
CCC(COC1CC2CCC(C1)N2C)Oc1ccc(Cl)cc1 (stereo not drawn)	inactive	–	–

SMILES	Analgesic activity (Mus musculus [1])	ED50 (Mus musculus [2]; [3]) [mg/kg]	ED50 (Mus musculus [2]) [mg/kg]
CC(Oc1ccccc1)C(=O)OC1CC2CCC(C1)N2C (stereo not drawn)	inactive	–	–
C[C@@H](Oc1ccc(F)cc1)C(=O)OC1CC2CCC(C1)N2C (stereo partly drawn)	106	21	–
CCC(Oc1ccc(Cl)cc1)C(=O)OC1CCN(C)CC1 (stereo not drawn)	inactive	–	–
CC(Sc1ccc(F)cc1)C(=O)OC1CC2CCC(C1)N2C (stereo not drawn)	41	15	–
CC(Oc1ccc(C(C)(C)C)cc1)C(=O)OC1CC2CCC(C1)N2C (stereo not drawn)	inactive	–	–
CN1C2CCC1CC(OC(=O)C(C)(C)Oc1ccc(Cl)cc1)C2 (stereo not drawn)	52	23	–
CC(Oc1ccc(-c2ccccc2)cc1)C(=O)OC1CC2CCC(C1)N2C (stereo not drawn)	inactive	–	–
CCC(Sc1ccccc1)C(=O)OC1CC2CCC(C1)N2C (stereo in doubt; (-)-42)	53	–	13
CC(C(=O)OC1CC2CCC(C1)N2C)N(C)c1ccc(Cl)cc1.O=C(O)/C=C\C(=O)O (stereo not drawn)	86	29	–
CCC(Oc1ccccc1)C(=O)OC1CC2CCC(C1)N2C (stereo not drawn)	35	31	–
CC(Oc1ccc(Cl)cc1)C(=O)NC1CC2CCC(C1)N2C.Cl (stereo not drawn)	33	36	–
CCC(COC1CC2CCC(C1)N2C)Sc1ccc(Cl)cc1 (stereo not drawn)	53	39	–
CCC(Oc1ccc(F)cc1)C(=O)OC1CC2CCC(C1)N2C (stereo not drawn)	94	37	–
CC(Oc1ccc2cc(Br)ccc2c1)C(=O)OC1CC2CCC(C1)N2C (stereo not drawn)	inactive	–	–
C[C@H](Oc1ccc(F)cc1)C(=O)OC1CC2CCC(C1)N2C (stereo partly drawn)	65	23	–
CC(Oc1ccc([S+](C)[O-])cc1)C(=O)OC1CC2CCC(C1)N2C (stereo not drawn)	inactive	–	–
CC(C(=O)OC1CC2CCC(C1)N2C)C(=O)c1ccc(Cl)cc1 (stereo not drawn)	30	34	–
CN1C2CCC1CC(OC(=O)C(Oc1ccc(Cl)cc1)c1ccccc1)C2 (stereo not drawn)	inactive	–	–
CC(Oc1ccc(Cl)c(Cl)c1)C(=O)OC1CC2CCC(C1)N2C.O=C(O)/C=C\C(=O)O (stereo not drawn)	50	22	–
CCC(C(=O)OC1CC2CCC(C1)N2C)N(C)c1ccc(Cl)cc1.O=C(O)/C=C\C(=O)O (stereo not drawn)	85	38	–
CCC(Oc1ccc(Cl)cc1)C(=O)OCC#CCN(CC)CC (stereo not drawn)	inactive	–	–
CC(C)C(Sc1ccc(Cl)cc1)C(=O)OC1CC2CCC(C1)N2C.O=C(O)/C=C\C(=O)O (stereo not drawn)	41	41	–
CN1C2CCC1CC(OC(=O)C(Cc1ccccc1)Oc1ccc(Cl)cc1)C2 (stereo not drawn)	inactive	–	–
CC(Nc1ccc(Cl)cc1)C(=O)OC1CC2CCC(C1)N2C (stereo not drawn)	33	31	–

SMILES	Analgesic activity (Mus musculus [1])	ED50 (Mus musculus [2]; [3]) [mg/kg]	ED50 (Mus musculus [2]) [mg/kg]
CCC(Oc1ccc(Cl)cc1)C(=O)OCCCN(C)C (stereo not drawn)	inactive	–	–
CCC(Sc1ccccc1)C(=O)OC1CC2CCC(C1)N2C (single isomer, unassigned; (+))	86	16	–
CC(Oc1ccc(C#N)cc1)C(=O)OC1CC2CCC(C1)N2C.O=C(O)/C=C\C(=O)O (stereo not drawn)	53	31	–
CC(=O)OCC(Oc1ccc(Cl)cc1)C(=O)OC1CC2CCC(C1)N2C (stereo not drawn)	25	23	–
CCN1C2CCC1CC(OC(=O)C(C)Oc1ccc(Cl)cc1)C2.O=C(O)/C=C\C(=O)O (stereo not drawn)	42	42	–
CC(Nc1ccccc1)C(=O)OC1CC2CCC(C1)N2C.Cl (stereo not drawn)	74	32	–
CCC(Oc1ccc(Cl)c2ccccc12)C(=O)OC1CC2CCC(C1)N2C (stereo not drawn)	inactive	–	–
CCC(Oc1ccc(Cl)cc1)C(=O)OC1CC2CCC(C1)N2CC (stereo not drawn)	45	32	–
CCN(CC)CCOC(=O)C(C)Oc1ccc(Cl)cc1 (stereo not drawn)	inactive	–	–
Cc1ccc(SC(C)C(=O)OC2CC3CCC(C2)N3C)cc1.O=C(O)/C=C\C(=O)O (stereo not drawn)	33	7	–
CC[C@@H](Sc1ccc(Cl)cc1)C(=O)OC1CC2CCC(C1)N2C (stereo partly drawn)	64	11	–
CC(Oc1ccc(C(F)(F)F)cc1)C(=O)OC1CC2CCC(C1)N2C (stereo not drawn)	44	26	–
C[C@H](Sc1ccc(Cl)cc1)C(=O)OC1CC2CCC(C1)N2C (stereo partly drawn)	34	16	–
CC(Oc1ccc(Cl)cc1)C(=O)OC1CC2CCC(C1)N2 (stereo not drawn)	inactive	–	–
CCC(Oc1ccc2ccccc2c1)C(=O)OC1CC2CCC(C1)N2C (stereo not drawn)	inactive	–	–
CCN(CC)CC#CCOC(=O)C(C)Oc1ccc(Cl)cc1 (stereo not drawn)	inactive	–	–
CC(COC1CC2CCC(C1)N2C)Sc1ccc(Cl)cc1 (stereo not drawn)	inactive	–	–
CC(C)C(Oc1ccc(Cl)cc1)C(=O)OC1CC2CCC(C1)N2C (stereo not drawn)	inactive	–	–
C[C@@H](Sc1ccc(Cl)cc1)C(=O)OC1CC2CCC(C1)N2C (stereo partly drawn)	61	14	–
CC(COC1CC2CCC(C1)N2C)Oc1ccc(Cl)cc1 (stereo not drawn)	64	44	–
CC(C(=O)OC1CC2CCC(C1)N2C)[S+]([O-])c1ccccc1 (stereo not drawn)	inactive	–	–
CN1C2CCC1CC(OC(=O)COc1ccccc1)C2 (stereo not drawn)	inactive	–	–
